Assay results reported in ChEMBL document CHEMBL1938355, “Antimycobacterial activities of 5-alkyl (or halo)-3'-substituted pyrimidine nucleoside analogs” (Bioorg Med Chem Lett, 2012).
Values after ≈ are worked out from the molar mass of the structure shown. Active and inactive are the calls of the source. No cut-off for these calls is given here.

Tests used:
[1] = system: Mycobacterium tuberculosis; experiment: Antimycobacterial activity against Mycobacterium bovis BCG assessed as growth inhibition at 0.5 to 100 ug/ml by microplate alamar blue assay; format: functional, organism-based; details: variant bovis BCG
Summary of the method: (§1)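 Strains obtained from ATCC. Tested by microplate alamar blue assay. Compounds made up as 10 mg/mL DMSO stocks, then serially diluted in 7H9GC medium. Final test concentrations were 100, 50, 25, 10, 5, 1 and 0.5, each in triplicate. Experiments were run twice, and mean percent growth inhibition is reported.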

[2] = system: Mycobacterium tuberculosis; experiment: Antimycobacterial activity against Mycobacterium bovis BCG assessed as growth inhibition at 100 ug/ml by microplate alamar blue assay; format: functional; details: variant bovis BCG, read-out: GI; summary of the method: as §1
[3] = system: Mycobacterium tuberculosis; experiment: Antimycobacterial activity against Mycobacterium bovis BCG by microplate alamar blue assay; format: functional; details: variant bovis BCG
[4] = system: Mycobacterium tuberculosis; experiment: Antimycobacterial activity against Mycobacterium bovis BCG assessed as growth inhibition at 1 ug/ml by microplate alamar blue assay; format: functional; details: variant bovis BCG, read-out: GI; summary of the method: as §1
[5] = system: Mycobacterium tuberculosis; experiment: Antimycobacterial activity against Mycobacterium bovis BCG assessed as growth inhibition at 10 ug/ml by microplate alamar blue assay; format: functional; details: variant bovis BCG, read-out: GI; summary of the method: as §1
[6] = system: Mycobacterium tuberculosis; experiment: Antimycobacterial activity against Mycobacterium bovis BCG assessed as growth inhibition at 50 ug/ml by microplate alamar blue assay; format: functional; details: variant bovis BCG, read-out: GI; summary of the method: as §1
[7] = system: Mycobacterium tuberculosis; experiment: Antimycobacterial activity against Mycobacterium bovis BCG assessed as growth inhibition at 0.5 ug/ml by microplate alamar blue assay; format: functional; details: variant bovis BCG, read-out: GI; summary of the method: as §1

Compound	growth inhibition (GI) [1]	inhibition of growth at 100 µg/mL [2]	further results
O=c1[nH]c(=O)n([C@H]2C[C@H](F)[C@@H](CO)O2)cc1C(F)(F)F	inactive	–	–
[N-]=[N+]=N[C@H]1C[C@H](n2cc(Br)c(=O)[nH]c2=O)O[C@@H]1CO	–	50%	–
CCc1cn([C@H]2C[C@H](I)[C@@H](CO)O2)c(=O)[nH]c1=O	inactive	–	–
[N-]=[N+]=N[C@H]1C[C@H](n2cc(Cl)c(=O)[nH]c2=O)O[C@@H]1CO	–	50%	–
CCc1cn([C@H]2C[C@@H](O)[C@@H](CO)O2)c(=O)[nH]c1=O	inactive	–	–
[N-]=[N+]=N[C@H]1C[C@H](n2cc(F)c(=O)[nH]c2=O)O[C@@H]1CO	inactive	–	–
N[C@@H]1CONC1=O [CYCLOSERINE]	–	100%	MIC50 [3]: 1 µg/mL (≈ 9.79 µM); inhibition of growth at 1 µg/mL [4]: 50%; inhibition of growth at 10 µg/mL [5]: 100%; inhibition of growth at 50 µg/mL [6]: 100%
CO[C@H]1/C=C/O[C@@]2(C)Oc3c(C)c(O)c4c(O)c(c(/C=N/N5CCN(C)CC5)c(O)c4c3C2=O)NC(=O)/C(C)=C\C=C\[C@H](C)[C@H](O)[C@@H](C)[C@@H](O)[C@@H](C)[C@H](OC(C)=O)[C@@H]1C [RIFAMPIN]	–	–	inhibition of growth at 0.5 µg/mL [7]: 100%
CCc1cn([C@H]2C[C@H](N=[N+]=[N-])[C@@H](CO)O2)c(=O)[nH]c1=O	–	95%	MIC50 [3]: 1 µg/mL (≈ 3.56 µM); inhibition of growth at 1 µg/mL [4]: 50%; inhibition of growth at 10 µg/mL [5]: 85%; inhibition of growth at 50 µg/mL [6]: 95%
CCc1cn([C@H]2CC[C@@H](CO)O2)c(=O)[nH]c1=O	inactive	–	–
Cc1cn([C@H]2C[C@H](N)[C@@H](CO)O2)c(=O)[nH]c1=O [3-AMINO- 3-DEOXYTHYMIDINE]	–	50%	–
CCc1cn([C@H]2C[C@H](F)[C@@H](CO)O2)c(=O)[nH]c1=O	–	40%	–
